Where a chain is given by its changes, count along the chain named.
Key:
[1] = Selectivity ratio of EC90 for inhibition of NS5A in Hepatitis C virus subtype 2b infected in human HuH7 cells assessed as reduction in viral to EC90 for inhibition of NS5A in Hepatitis C virus subtype 1a; format: cell-based
[2] = system: Hepatitis C virus subtype 1a; test: Selectivity ratio of EC90 for inhibition of NS5A Q30D mutant in Hepatitis C virus subtype 1a to EC90 for Selectivity ratio of EC90 for inhibition of NS5A in Hepatitis C virus subtype 1a
Method in brief: (§1)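 Fold shift is calculated against the GT1a EC90. The variant EC90 comes from a transient replicon assay: the NS5A variant is introduced into a GT1a-H77 or GT1b-Con1 replicon and electroporated into Huh7-derived cells. The read-out is reduced luciferase signal. EC90s are means of at least two experiments.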

[3] = Selectivity ratio of EC90 for inhibition of NS5A L31V mutant in Hepatitis C virus subtype 1a infected in human HuH7 cells assessed as reduction in viral to EC90 for inhibition of NS5A in Hepatitis C virus subtype 1a; format: cell-based; method in brief: as §1
Huh-7 [4] = test: Inhibition of NS5A in Hepatitis C virus subtype 2b infected in human HuH7 cells assessed as reduction in viral replication by luciferase reporter gene assay; format: cell-based
Method in brief: (§2)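 Transient replicon assay with GT1a-H77, GT1b-Con1 or chimeric replicons, electroporated into a Huh7-derived cell line. Percent inhibition of replication, read as a drop in luciferase signal, was calculated at each concentration to give EC90. Values are means of at least two experiments.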

Huh-7 [5] = test: Inhibition of NS5A in Hepatitis C virus subtype 1b infected in human HuH7 cells assessed as reduction in viral replication by luciferase reporter gene assay; format: cell-based; method in brief: as §2
[6] = system: Hepatitis C virus subtype 1a; test: Inhibition of NS3 R155K mutant in Hepatitis C virus subtype 1a
[7] = Selectivity ratio of EC90 for inhibition of NS5A L31V mutant in Hepatitis C virus subtype 1b to EC90 for Selectivity ratio of EC90 for inhibition of NS5A in Hepatitis C virus subtype 1a; method in brief: as §1
Huh-7 [8] = test: Inhibition of NS5A in Hepatitis C virus subtype 3a infected in human HuH7 cells assessed as reduction in viral replication by luciferase reporter gene assay; format: cell-based; method in brief: as §2
Huh-7 [9] = test: Inhibition of NS5A in Hepatitis C virus subtype 4a infected in human HuH7 cells assessed as reduction in viral replication by luciferase reporter gene assay; format: cell-based; method in brief: as §2
[10] = system: Hepatitis C virus subtype 1a; test: Selectivity ratio of EC90 for inhibition of NS5A Q30R mutant in Hepatitis C virus subtype 1a to EC90 for Selectivity ratio of EC90 for inhibition of NS5A in Hepatitis C virus subtype 1a; method in brief: as §1
[11] = system: Hepatitis C virus subtype 1a; test: Selectivity ratio of EC90 for inhibition of NS5A R155K mutant in Hepatitis C virus subtype 1a to EC90 for Selectivity ratio of EC90 for inhibition of NS5A in Hepatitis C virus subtype 1a
[12] = Selectivity ratio of EC90 for inhibition of NS5A in Hepatitis C virus subtype 1b infected in human HuH7 cells assessed as reduction in viral to EC90 for inhibition of NS5A in Hepatitis C virus subtype 1a; format: cell-based
Method in brief: (§3)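 Fold shift calculated against the GT1a EC90, using EC90 values from the luciferase replicon assay in Huh7-derived cells.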

[13] = system: Nonstructural protein 5A (Hepatitis C virus), Q5L478 [UNDEFINED MUTATION]; test: Inhibition of NS5A L31V mutant in Hepatitis C virus subtype 1a infected in human HuH7 cells assessed as reduction in viral replication by luciferase reporter gene assay; format: cell-based; conditions: Huh-7
Method in brief: (§4)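 NS5A resistance variants engineered into GT1a-H77 or GT1b-Con1 replicons. Each variant replicon is transfected transiently by electroporation into a Huh7-derived cell line. Percent inhibition is taken from the drop in luciferase signal at each compound concentration, and EC90 is calculated from these. Values are means of at least two experiments.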

[14] = system: Nonstructural protein 5A (Hepatitis C virus), Q5L478 [UNDEFINED MUTATION]; test: Inhibition of NS5A Q30R mutant in Hepatitis C virus subtype 1a; method in brief: as §4
[15] = system: Hepatitis C virus subtype 1a; test: Selectivity ratio of EC90 for inhibition of NS5A Y93N mutant in Hepatitis C virus subtype 1a to EC90 for Selectivity ratio of EC90 for inhibition of NS5A in Hepatitis C virus subtype 1a; method in brief: as §1
Huh-7 [16] = test: Inhibition of NS5A in Hepatitis C virus subtype 1a infected in human HuH7 cells assessed as reduction in viral replication by luciferase reporter gene assay; format: cell-based; method in brief: as §2
[17] = Selectivity ratio of EC90 for inhibition of NS5A Y93H mutant in Hepatitis C virus subtype 1b to EC90 for Selectivity ratio of EC90 for inhibition of NS5A in Hepatitis C virus subtype 1a; method in brief: as §1
[18] = system: Hepatitis C virus subtype 1a; test: Inhibition of NS3 R155K/V36M mutant in Hepatitis C virus subtype 1a
[19] = Selectivity ratio of EC90 for inhibition of NS5A in Hepatitis C virus subtype 4a infected in human HuH7 cells assessed as reduction in viral to EC90 for inhibition of NS5A in Hepatitis C virus subtype 1a; format: cell-based; method in brief: as §3
[20] = system: Nonstructural protein 5A (Hepatitis C virus), Q5L478 [UNDEFINED MUTATION]; test: Inhibition of NS5A L31V mutant in Hepatitis C virus subtype 1b; method in brief: as §4
[21] = system: T1, Nonstructural protein 5A (Hepatitis C virus), Q5L478 [Y93H]; test: Inhibition of NS5A Y93H mutant in Hepatitis C virus subtype 1b; method in brief: as §4
T1 sequence (whole entry): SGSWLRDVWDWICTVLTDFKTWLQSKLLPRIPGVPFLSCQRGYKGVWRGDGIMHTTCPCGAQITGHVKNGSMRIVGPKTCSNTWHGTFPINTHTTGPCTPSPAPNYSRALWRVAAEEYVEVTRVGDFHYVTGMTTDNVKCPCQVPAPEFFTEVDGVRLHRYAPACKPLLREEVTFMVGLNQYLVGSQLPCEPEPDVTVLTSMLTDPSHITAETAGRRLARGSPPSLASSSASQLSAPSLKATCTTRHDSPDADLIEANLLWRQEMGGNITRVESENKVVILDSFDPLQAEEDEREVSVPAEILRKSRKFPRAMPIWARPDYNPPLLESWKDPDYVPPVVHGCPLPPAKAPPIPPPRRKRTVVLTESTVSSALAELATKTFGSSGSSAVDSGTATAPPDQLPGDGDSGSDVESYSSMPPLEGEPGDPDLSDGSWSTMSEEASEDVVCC

[22] = system: Hepatitis C virus subtype 1a; test: Selectivity ratio of EC90 for inhibition of NS5A R155K V36 mutant in Hepatitis C virus subtype 1a to EC90 for Selectivity ratio of EC90 for inhibition of NS5A in Hepatitis C virus subtype 1a
[23] = system: T2, Nonstructural protein 5A (Hepatitis C virus), Q5L478 [Y93N]; test: Inhibition of NS5A Y93N mutant in Hepatitis C virus subtype 1a; method in brief: as §4
T2 sequence (whole entry): T1 sequence (whole entry) with H93N

[24] = Selectivity ratio of EC90 for inhibition of NS5A in Hepatitis C virus subtype 3a infected in human HuH7 cells assessed as reduction in viral to EC90 for inhibition of NS5A in Hepatitis C virus subtype 1a; format: cell-based
[25] = Selectivity ratio of EC90 for inhibition of NS3 D168Y mutant in Hepatitis C virus subtype 1b to EC90 for Selectivity ratio of EC90 for inhibition of NS5A in Hepatitis C virus subtype 1a
[26] = system: Hepatitis C virus subtype 1a; test: Inhibition of NS5A Q30D mutant in Hepatitis C virus subtype 1a; method in brief: as §4
[27] = system: Hepatitis C virus subtype 1b; test: Inhibition of NS3 D168Y mutant in Hepatitis C virus subtype 1b
[28] = Selectivity ratio of EC90 for inhibition of NS5A Y93H mutant in Hepatitis C virus subtype 1a infected in human HuH7 cells assessed as reduction in viral to EC90 for inhibition of NS5A in Hepatitis C virus subtype 1a; format: cell-based; method in brief: as §1

Structure (SMILES): COC(=O)N[C@H](C(=O)N1CCC[C@H]1c1ncc(-c2cc(F)c3c(c2)OC(c2ccc4c(c2)OCCC4)n2c-3cc3cc(-c4cnc([C@@H]5CCCN5C(=O)[C@@H](NC(=O)OC)C(C)C)[nH]4)ccc32)[nH]1)C(C)C (stereo partly drawn)
- Selectivity ratio [1]: 100
- Selectivity ratio [2]: 300
- Selectivity ratio [3]: 7
- EC90 (Huh-7 [4]): 300 pM
- EC90 (Huh-7 [5]): 3 pM
- EC90 [6]: 0.1 pM
- Selectivity ratio [7]: 2
- EC90 (Huh-7 [8]): 10 pM
- EC90 (Huh-7 [9]): 2 pM
- Selectivity ratio [10]: 7
- Selectivity ratio [11]: 1
- Selectivity ratio [12]: 1
- EC90 [13]: 20 pM
- EC90 [14]: 20 pM
- Selectivity ratio [15]: 67
- EC90 (Huh-7 [16]): 3 pM
- Selectivity ratio [17]: 23
- EC90 [18]: 1 pM
- Selectivity ratio [19]: 1
- EC90 [20]: 5 pM
- EC90 [21]: 70 pM
- Selectivity ratio [22]: 1
- EC90 [23]: 200 pM
- Selectivity ratio [24]: 3
- Selectivity ratio [25]: 1
- EC90 [26]: 900 pM
- EC90 [27]: 2 pM
- Selectivity ratio [28]: 167

From ChEMBL document CHEMBL4715796, “Discovery of Chromane Containing Hepatitis C Virus (HCV) NS5A Inhibitors with Improved Potency against Resistance-Associated Variants” (J Med Chem, 2016)
